Where “and” joins values, the source holds several entries; their conditions need not be identical. Equal entries are not always repeated. Blank lines part the entries; values can stand above or below the molecule they belong to.
What was measured:
[1] = molecular target: T1, Type-1 angiotensin II receptor B (Rattus norvegicus, UniProt P29089); assay: Inhibition of [125I]- Sar,Ile8-angiotensin II binding to rat adrenal cortical membrane angiotensin II receptor
T1 sequence (P29089 whole entry): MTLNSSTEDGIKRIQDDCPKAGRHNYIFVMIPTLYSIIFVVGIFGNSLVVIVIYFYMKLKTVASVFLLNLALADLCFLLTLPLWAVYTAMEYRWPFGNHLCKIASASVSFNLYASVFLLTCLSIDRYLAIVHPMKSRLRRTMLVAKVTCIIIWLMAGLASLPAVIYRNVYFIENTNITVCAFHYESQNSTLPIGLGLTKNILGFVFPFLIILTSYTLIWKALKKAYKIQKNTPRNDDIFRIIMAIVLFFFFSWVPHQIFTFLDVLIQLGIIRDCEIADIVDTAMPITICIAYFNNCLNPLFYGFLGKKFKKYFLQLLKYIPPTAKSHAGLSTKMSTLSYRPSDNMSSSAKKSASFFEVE

[2] = organism: Oryctolagus cuniculus; assay: In vitro functional potency by antagonism of angiotensin II induced contraction of isolated rabbit aorta
Method in brief: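 Isolated rabbit aorta contracted by angiotensin II; antagonism expressed as KB (nM, ±SEM).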

[3] = tested on: Rattus norvegicus; assay: In vivo antihypertensive activity against spontaneously hypertensive rats after oral administration of 30 uM/Kg dose between 0-6 hours; assay type: functional
Method in brief: (§1)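 Male SHR, surgically prepared, recovered 2 weeks on regular food and water. Low-NaCl diet from 5 days before testing; furosemide 2.5 mg/kg on 3 consecutive days before testing. Compounds given orally as agar suspension. Mean arterial pressure monitored for 24 h; maximum % fall in pressure per 6-h interval, n = 8-10.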

[4] = tested on: Rattus norvegicus; assay: In vivo antihypertensive activity against spontaneously hypertensive rats after oral administration of 30 uM/Kg dose between 12-18 hours; assay type: functional; method in brief: as §1
[5] = tested on: Rattus norvegicus; assay: In vivo antihypertensive activity against spontaneously hypertensive rats after oral administration of 30 uM/Kg dose between 18-24 hours; assay type: functional; method in brief: as §1
[6] = tested on: Rattus norvegicus; assay: In vivo antihypertensive activity against spontaneously hypertensive rats after oral administration of 30 uM/Kg dose between 6-12 hours; assay type: functional; method in brief: as §1
[7] = tested on: Rattus norvegicus; assay: Compound was tested in vivo for antagonistic activity for the 50% inhibition of AII pressor response in male rats after intravenous administration; assay type: functional
Method in brief: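 Normotensive male rats received three doses of test agent iv, then AII challenge (100 ng/kg iv) 2 min later. ED50 (dose halving the AII pressor response) from simplex curve fit of log dose versus maximum percent inhibition; n = 4.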

[8] = tested on: Rattus norvegicus; assay: In vivo antihypertensive activity against spontaneously hypertensive rats after oral administration of 10 uM/Kg dose between 0-6 hours; assay type: functional; method in brief: as §1
[9] = tested on: Rattus norvegicus; assay: In vivo antihypertensive activity against spontaneously hypertensive rats after oral administration of 10 uM/Kg dose between 12-18 hours; assay type: functional; method in brief: as §1
[10] = tested on: Rattus norvegicus; assay: In vivo antihypertensive activity against spontaneously hypertensive rats after oral administration of 10 uM/Kg dose between 18-24 hours; assay type: functional; method in brief: as §1
[11] = tested on: Rattus norvegicus; assay: In vivo antihypertensive activity against spontaneously hypertensive rats after oral administration of 10 uM/Kg dose between 6-12 hours; assay type: functional; method in brief: as §1
[12] = tested on: Rattus norvegicus; assay: In vivo antihypertensive activity against spontaneously hypertensive rats after oral administration of 30 umol/kg dose between 0-6 hours; assay type: functional; method in brief: as §1
[13] = tested on: Rattus norvegicus; assay: In vivo antihypertensive activity against spontaneously hypertensive rats after oral administration of 30 umol/kg dose between 6-12 hours; assay type: functional; method in brief: as §1
[14] = tested on: Rattus norvegicus; assay: In vivo antihypertensive activity against spontaneously hypertensive rats after oral administration of 10 umol/kg dose between 0-6 hours; assay type: functional; method in brief: as §1
[15] = tested on: Rattus norvegicus; assay: In vivo antihypertensive activity against spontaneously hypertensive rats after oral administration of 30 umol/kg dose between 12-18 hours; assay type: functional; method in brief: as §1
[16] = tested on: Rattus norvegicus; assay: In vivo antihypertensive activity against spontaneously hypertensive rats after oral administration of 30 umol/kg dose between 18-24 hours; assay type: functional; method in brief: as §1
[17] = tested on: Rattus norvegicus; assay: In vivo antihypertensive activity against spontaneously hypertensive rats after oral administration of 10 umol/kg dose between 6-12 hours; assay type: functional; method in brief: as §1

SMILES: CCCCC1=NC(Cl)=C(C(=O)O)C(C)N1Cc1ccc(-c2ccccc2-c2nn[nH]n2)cc1 (stereo unspecified)
Ki [1]: 1 nM
Kb ([2]; Oryctolagus cuniculus, Aorta): 0.45 nM
Decrease in blood pressure [3]: 8%
Decrease in blood pressure [4]: 2%
Decrease in blood pressure [5]: 1%
Decrease in blood pressure [6]: 0%
ED50 [7]: 0.076 µmol/kg

SMILES: CCCCC1=NC(Cl)=C(C(=O)OCC)C(C)N1Cc1ccc(-c2ccccc2-c2nnn[n-]2)cc1.[K+] (stereo unspecified)
Ki [1]: 8.3 nM
Kb ([2]; Oryctolagus cuniculus, Aorta): 5.3 nM
Decrease in blood pressure [8]: 14%
Decrease in blood pressure [9]: 15%
Decrease in blood pressure [10]: 17%
Decrease in blood pressure [11]: 14%
Decrease in blood pressure [12]: 23%
Decrease in blood pressure [4]: 19%
Decrease in blood pressure [5]: 20%
Decrease in blood pressure [6]: 20%
ED50 [7]: 1.65 µmol/kg

SMILES: CCCCC1=NC(Cl)=C(C(=O)OCC)C(c2ccccc2)N1Cc1ccc(-c2ccccc2C(=O)O)cc1 (stereo unspecified)
Kb ([2]; Oryctolagus cuniculus, Aorta): 1000 nM

SMILES: CCCCc1nc(Cl)c(CO)n1Cc1ccc(-c2ccccc2-c2nnn[n-]2)cc1.[K+] [LOSARTAN POTASSIUM]
Kb [2]: 2.6 nM
Decrease in blood pressure [12]: 31%
ED50 [7]: 1.8 µmol/kg
Decrease in blood pressure [13]: 35%
Decrease in blood pressure [14]: 13%
Decrease in blood pressure [15]: 37% and 22%
Decrease in blood pressure [16]: 38% and 24%
Decrease in blood pressure [17]: 20%

SMILES: CCCCc1nc(-c2ccccc2)c(C(=O)OCC)c(=O)n1Cc1ccc(-c2ccccc2C(=O)O)cc1
Ki [1]: 1600 nM
Kb ([2]; Oryctolagus cuniculus, Aorta): 140 nM

SMILES: CCCCc1nc(Cl)c(CO)n1Cc1ccc(-c2ccccc2-c2nnn[nH]2)cc1 [LOSARTAN]
Kb [2]: 86 nM

Now from value to molecule, other results behind:

Ki [1]: 150 nM
SMILES: CCCCc1nc(C)c(C(=O)OCC)c(=O)n1Cc1ccc(-c2ccccc2C(=O)O)cc1
Kb ([2]; Oryctolagus cuniculus, Aorta): 95 nM

Ki [1]: 990 nM
SMILES: CCCCC1=NC(C)=C(C(=O)OCC)C(C)N1Cc1ccc(-c2ccccc2C(=O)O)cc1 (stereo unspecified)
Kb ([2]; Oryctolagus cuniculus, Aorta): 660 nM

Ki [1]: 1.1 nM
SMILES: CCCCC1=NC(C)(C)C(C(=O)OCC)=C(Cl)N1Cc1ccc(-c2ccccc2-c2nn[nH]n2)cc1
Kb ([2]; Oryctolagus cuniculus, Aorta): 24 nM
Decrease in blood pressure [3]: 5%
Decrease in blood pressure [4]: 4%
Decrease in blood pressure [5]: 2%
Decrease in blood pressure [6]: 3%
ED50 [7]: 2.4 µmol/kg

Ki [1]: 58 nM
SMILES: CCCCC1=NC(C)(C)C(C(=O)OCC)=C(Cl)N1Cc1ccc(-c2ccccc2C(=O)O)cc1
Kb ([2]; Oryctolagus cuniculus, Aorta): 23 nM

Ki [1]: 850 nM
SMILES: CCCCC1=NC(c2ccccc2)=C(C(=O)OCC)C(C)N1Cc1ccc(-c2ccccc2C(=O)O)cc1 (stereo unspecified)
Kb ([2]; Oryctolagus cuniculus, Aorta): 630 nM

Ki [1]: 41 nM
SMILES: CCCCC1=NC(Cl)=C(C(=O)OCC)C(C)N1Cc1ccc(-c2ccccc2C(=O)O)cc1 (stereo unspecified)
Kb ([2]; Oryctolagus cuniculus, Aorta): 70 nM

Ki [1]: 190 nM
SMILES: CCCCC1=NC(c2ccc(Cl)cc2)=C(C(=O)OCC)C(C)N1Cc1ccc(-c2ccccc2C(=O)O)cc1 (stereo unspecified)
Kb ([2]; Oryctolagus cuniculus, Aorta): 520 nM

Ki [1]: 82 nM
SMILES: CCCCc1ncc(C(=O)OCC)c(=O)n1Cc1ccc(-c2ccccc2C(=O)O)cc1
Kb ([2]; Oryctolagus cuniculus, Aorta): 610 nM
